Tests used:
[1] = Hypochlorus scavenging activity at 10 uM in presence of sodium hypochlorite after 15 mins by APF dye based fluorescence assay relative to control; type: functional
Outline: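 NaOCl-scavenger counterscreen in 1536-well format: 50 μM NaOCl in place of MPO with APF reagent, compound 10 μM final; fluorescence intensity read after 15 min incubation; ≥20% loss of fluorescence flagged as interference.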

Myeloperoxidase [2] = molecular target: T1, Myeloperoxidase (Homo sapiens, UniProt P05164); test: Inhibition of human MPO peroxidase activity in presence of H2O2 measured at 30 secs time interval for 5 mins by amplex red reagent based fluorescence assay
T1 sequence (P05164 whole entry): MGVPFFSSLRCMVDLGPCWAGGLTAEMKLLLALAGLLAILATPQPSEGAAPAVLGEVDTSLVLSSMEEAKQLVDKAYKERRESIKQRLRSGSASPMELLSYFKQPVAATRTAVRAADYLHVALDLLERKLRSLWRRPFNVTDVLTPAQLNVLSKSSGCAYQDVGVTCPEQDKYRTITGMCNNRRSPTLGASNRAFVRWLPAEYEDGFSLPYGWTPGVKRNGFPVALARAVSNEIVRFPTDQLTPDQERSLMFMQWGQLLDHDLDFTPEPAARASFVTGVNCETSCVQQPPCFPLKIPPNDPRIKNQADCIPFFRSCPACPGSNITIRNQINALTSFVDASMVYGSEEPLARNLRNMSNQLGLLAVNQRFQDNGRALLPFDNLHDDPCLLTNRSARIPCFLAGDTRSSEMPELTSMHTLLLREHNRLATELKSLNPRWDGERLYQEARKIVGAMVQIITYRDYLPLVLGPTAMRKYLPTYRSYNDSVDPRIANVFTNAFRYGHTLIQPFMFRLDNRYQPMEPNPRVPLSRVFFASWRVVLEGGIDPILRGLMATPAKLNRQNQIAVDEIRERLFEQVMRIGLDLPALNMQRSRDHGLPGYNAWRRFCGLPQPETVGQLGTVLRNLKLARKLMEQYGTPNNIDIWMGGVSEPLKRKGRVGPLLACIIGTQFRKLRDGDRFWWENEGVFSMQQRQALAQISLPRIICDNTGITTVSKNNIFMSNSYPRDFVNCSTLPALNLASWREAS

Lactoperoxidase = Lactoperoxidase (Homo sapiens, UniProt P22079); test: Inhibition of recombinant human LPO isoform-1 (26 to 712 residues) expressed in baculovirus infected insect cells assessed as reduction in H2O2-catalyzed 3,5-iodo tyrosine formation using 3-iodotyrosine and potassium iodide preincubated for 10 mins followed by 3,5-iodo tyrosine/potassium iodide/H2O2 addition and measured after 15 mins
Sequence of Lactoperoxidase (P22079 whole entry, the tested form may be a part, canonical isoform): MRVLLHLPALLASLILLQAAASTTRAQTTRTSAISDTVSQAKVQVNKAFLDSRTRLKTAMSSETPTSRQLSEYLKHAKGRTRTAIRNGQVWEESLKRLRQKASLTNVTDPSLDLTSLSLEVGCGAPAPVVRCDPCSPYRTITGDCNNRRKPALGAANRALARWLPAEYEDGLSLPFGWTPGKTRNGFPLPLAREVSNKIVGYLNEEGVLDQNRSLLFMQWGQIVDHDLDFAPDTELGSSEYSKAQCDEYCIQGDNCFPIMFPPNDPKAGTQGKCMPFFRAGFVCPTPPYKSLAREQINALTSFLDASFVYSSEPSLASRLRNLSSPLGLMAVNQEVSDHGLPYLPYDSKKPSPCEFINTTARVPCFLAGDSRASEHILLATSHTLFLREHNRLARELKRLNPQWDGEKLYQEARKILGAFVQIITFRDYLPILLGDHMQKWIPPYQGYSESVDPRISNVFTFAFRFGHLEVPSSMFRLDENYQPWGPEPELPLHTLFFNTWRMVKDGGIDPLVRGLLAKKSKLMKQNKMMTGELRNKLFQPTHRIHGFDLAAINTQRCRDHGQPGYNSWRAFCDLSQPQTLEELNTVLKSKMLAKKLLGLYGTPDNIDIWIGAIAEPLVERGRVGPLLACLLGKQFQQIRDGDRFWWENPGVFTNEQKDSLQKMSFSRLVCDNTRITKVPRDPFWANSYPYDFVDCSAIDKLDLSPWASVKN
Outline: (§1)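 LPO isoform 1 residues 26–712, baculovirus/T. ni expressed, purified by cation exchange, hydrophobic interaction and size exclusion; 2.0 nM in 100 mM KPi pH 7.4, 10 min rt preincubation with inhibitor; then 400 μM KI/240 μM 3-iodotyrosine mix and 20 μM H2O2 (added solutions); 3,5-iodotyrosine formation monitored.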

Eosinophil peroxidase = molecular target: T2, Eosinophil peroxidase (Homo sapiens, UniProt P11678); test: Inhibition of eosinophil peroxidase (unknown origin)assessed as reduction in H2O2-catalyzed 3-bromo tyrosine formation using tyrosine and potassium bromide preincubated for 10 mins followed by tyrosine/potassium bromide/H2O2 addition and measured after 15 mins by RP-UPLC analysis
T2 sequence (P11678 whole entry): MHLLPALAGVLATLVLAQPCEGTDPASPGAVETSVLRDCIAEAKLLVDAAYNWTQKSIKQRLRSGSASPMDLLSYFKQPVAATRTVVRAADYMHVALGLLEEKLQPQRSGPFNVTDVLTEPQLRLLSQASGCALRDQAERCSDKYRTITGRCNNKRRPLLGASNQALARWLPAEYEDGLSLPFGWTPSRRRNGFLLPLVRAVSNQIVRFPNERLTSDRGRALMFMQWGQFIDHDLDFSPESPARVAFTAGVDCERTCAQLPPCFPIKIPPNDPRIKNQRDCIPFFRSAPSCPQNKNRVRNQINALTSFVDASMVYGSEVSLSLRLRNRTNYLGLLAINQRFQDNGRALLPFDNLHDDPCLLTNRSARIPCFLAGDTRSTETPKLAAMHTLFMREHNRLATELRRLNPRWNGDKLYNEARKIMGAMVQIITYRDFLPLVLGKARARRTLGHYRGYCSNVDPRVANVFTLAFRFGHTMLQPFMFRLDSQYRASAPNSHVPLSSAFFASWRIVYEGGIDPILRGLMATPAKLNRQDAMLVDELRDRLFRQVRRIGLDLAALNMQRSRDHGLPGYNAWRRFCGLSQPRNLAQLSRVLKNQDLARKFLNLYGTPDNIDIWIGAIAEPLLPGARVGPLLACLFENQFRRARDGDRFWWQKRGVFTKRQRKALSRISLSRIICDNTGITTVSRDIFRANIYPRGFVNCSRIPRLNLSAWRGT
Outline: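 Commercial EPX, purity ≥98%, 0.6 μM, in 100 mM KPi pH 7.4, preincubated with inhibitor 10 min at rt; then 400 μM tyrosine/1200 μM KBr mix, followed by 20 μM H2O2 (added solutions); 3-bromotyrosine quantified by reversed-phase LC, column 60 °C, MeOH/TFA gradient.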

MPO, mouse = MPO, mouse (Mus musculus, UniProt P11247); test: Inhibition of mouse C-terminal His10 tagged MPO (Met16 to Thr718 residues) assessed as reduction in enzyme-mediated chlorination by measuring reduction in HOCl formation preincubated for 10 mins followed by H2O2/NaCl addition and measured at 30 secs time interval for 5 mins by APF dye based fluorescence assay
Sequence of MPO, mouse (P11247 whole entry, looked up, the tested form may be a part): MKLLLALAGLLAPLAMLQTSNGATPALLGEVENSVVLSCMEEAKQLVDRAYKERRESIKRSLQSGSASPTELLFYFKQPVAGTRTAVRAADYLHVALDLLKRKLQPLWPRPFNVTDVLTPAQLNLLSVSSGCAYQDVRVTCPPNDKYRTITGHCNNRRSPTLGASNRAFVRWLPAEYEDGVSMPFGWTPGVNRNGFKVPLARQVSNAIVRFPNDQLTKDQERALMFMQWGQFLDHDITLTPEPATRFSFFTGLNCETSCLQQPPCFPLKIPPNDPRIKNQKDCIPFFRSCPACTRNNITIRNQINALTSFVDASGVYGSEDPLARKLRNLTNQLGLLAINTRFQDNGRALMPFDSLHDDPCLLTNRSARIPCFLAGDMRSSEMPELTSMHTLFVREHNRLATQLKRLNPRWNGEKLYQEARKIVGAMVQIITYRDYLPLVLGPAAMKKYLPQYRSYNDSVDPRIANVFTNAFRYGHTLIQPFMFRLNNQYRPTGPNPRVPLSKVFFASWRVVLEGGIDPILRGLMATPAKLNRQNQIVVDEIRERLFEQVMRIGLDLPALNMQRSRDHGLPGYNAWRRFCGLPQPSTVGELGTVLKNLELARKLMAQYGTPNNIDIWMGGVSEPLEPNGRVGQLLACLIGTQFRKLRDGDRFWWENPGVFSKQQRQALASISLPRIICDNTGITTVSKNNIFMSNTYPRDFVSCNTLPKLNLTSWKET

Homo sapiens [3] = species: Homo sapiens; test: Selectivity ratio of IC50 for recombinant human C-terminal His6-tagged TPO (15 to 839 residues) expressed in baculovirus infected insect cells to IC50 for human MPO
Outline: as §1, with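 “TPO” for “LPO isoform 1”, “15–839 with C-terminal His6,” for “26–712,”, “Ni affinity, anion exchange” for “cation exchange, hydrophobic interaction”, “4.0” for “2.0”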

Homo sapiens [4] = species: Homo sapiens; test: Selectivity ratio of IC50 for recombinant human LPO isoform-1 (26 to 712 residues) expressed in baculovirus infected insect cells to IC50 for human MPO; outline: as §1
[5] = Protein binding in human plasma; type: ADME, cell-free; conditions: read-out: PPB
[6] = Protein binding in mouse plasma; type: ADME, cell-free; conditions: read-out: PPB (converted)
Mus musculus = test: In vivo inhibition of MPO in PMA-stimulated C57BL6 mouse neutrophil degranulation model assessed as reduction in HOCl production at 100 mg/kg, po pretreated for 20 mins followed by PMA stimulation and measured after 2 mins by luminol chemiluminescence assay relative to control; type: functional
[7] = Plasma concentration in PMA-stimulated C57BL6 mouse neutrophil degranulation model at 30 mg/kg, po after 20 mins; type: ADME, organism-based
[8] = Ratio of plasma concentration in PMA-stimulated C57BL6 mouse neutrophil degranulation model at 100 mg/kg, po after 20 mins to in vitro IC50 for MPO in PMA-stimulated human neutrophils; type: ADME, organism-based; conditions: in vivo
Myeloperoxidase [9] = molecular target: T1, Myeloperoxidase; test: Inhibition of human MPO chlorination activity assessed as reduction in ApoA1-mediated [1,2 3H]-cholesterol efflux in PMA-stimulated human THP1 cells preincubated with enzyme and ApoA1 for 30 mins in presence of H2O2 followed by addition to THP1 cells and measured after overnight incubation

IC50 (Myeloperoxidase [2])	IC50 (Lactoperoxidase)	IC50 (Eosinophil peroxidase)	IC50 (MPO, mouse)	fraction unbound [5]	fraction unbound [6]	concentration at 20 min [7]	Ratio [8]	EC50 (Myeloperoxidase [9])	Compound	Activity [1]	Ratio IC50 (Homo sapiens [3])	Ratio IC50 (Homo sapiens [4])	inhibition in vivo at 100 mg/kg (Mus musculus)
110 nM	> 30000 nM	15 nM	81 nM	0.01	0.13	180 µM	92	10000 nM	Nc1nc(OCc2ccccc2)c2[nH]nnc2n1	< 20%	> 10	> 10	70%
840 nM	13000 nM	160 nM	230 nM						Nc1ccc(Oc2cc(Cl)c(Cl)cc2Cl)cn1	< 20%	> 10	> 10	
